Laboratory results as given in ChEMBL document CHEMBL4396874, “Consideration of Binding Kinetics in the Design of Stapled Peptide Mimics of the Disordered Proteins Eukaryotic Translation Initiation Factor 4E-Binding Protein 1 and Eukaryotic Translation Initiation Factor 4G” (J Med Chem, 2019).
The source made the active and inactive calls. The rule behind the calls is not given here. Bridge positions count the residues as written; N and C are the ends. Square brackets hold non-standard residues; d marks the D form. Peptide text beside a SMILES is read from it. S5 = C=CCCC[C@](C)(N)C(=O)O

Tests used:
[1] = target: Eukaryotic translation initiation factor 4E/Eukaryotic translation initiation factor 4E-binding protein 1 (Homo sapiens, UniProt P06730); assay: Inhibition of Halo-tagged biotinylated human eIF4E expressed in Escherichia coli/Halo-tagged methyltetrazine-labelled human 4E-BP1 expressed in Escherichia coli protein-protein interaction incubated for 1 hr by catalytic enzyme-linked click chemistry assay
[2] = target: EIF4E/EIF4G1 (Homo sapiens) (UniProt P06730+Q04637); assay: Inhibition of eIF4E/eIF4G interaction in human MDA-MB-231 cells incubated for 6 hr by m7GDP pull down assay; type: cell-based
MDA-MB-231 [3] = assay: Anti-proliferative activity against human MDA-MB-231 cells at 5 to 20 uM after 6 days by CellTiter-Glo assay; type: functional, cell-based
Procedure, shortened: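 MDA-MB-231 cells (RPMI-1640, 10% FBS, 2 mM glutamine) plated at 2000 cells/well; peptides added at varying concentrations in triplicate for 6 days. Medium then replaced with OptiMEM, cells lysed with CellTiter-Glo reagent, luminescence read within 1 h. Data normalized; triplicate biological replicates.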

MDA-MB-231 [4] = assay: Effect on total 4E-BP1 level in human MDA-MB-231 cells at 5 uM after 6 hrs by Western blot analysis; type: ADME, cell-based; settings: mda-mb-231, 6 h
Procedure, shortened: (§1)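 MDA-MB-231 cells in 10% FBS treated 6 h with water-dissolved peptides, lysed in RIPA with protease/phosphatase inhibitors, sonicated on ice, protein normalized by BCA, then western blotted (4–12% bis-Tris gel, PVDF, 5% milk block, primary overnight at 4 °C). Triplicate biological replicates.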

MDA-MB-231 [5] = assay: Effect on total eIF4G level in human MDA-MB-231 cells at 5 uM after 6 hrs by Western blot analysis; type: ADME, cell-based; settings: mda-mb-231, 6 h; procedure, shortened: as §1
MDA-MB-231 [6] = assay: Induction of cell lysis in human MDA-MB-231 cells assessed as LDH leakage at 15 uM after 24 hrs by LDH cytotoxicity assay; settings: mda-mb-231, 24 h
MDA-MB-231 [7] = assay: Effect on total eIF4E level in human MDA-MB-231 cells at 5 uM after 6 hrs by Western blot analysis; type: ADME, cell-based; settings: mda-mb-231, 6 h; procedure, shortened: as §1
[8] = target: Eukaryotic translation initiation factor 4E/Eukaryotic translation initiation factor 4E-binding protein 1 (Homo sapiens) (UniProt P06730+Q13541); assay: Inhibition of eIF4E/4E-BP1 interaction in human MDA-MB-231 cells incubated for 6 hr by m7GDP pull down assay; type: cell-based
[9] = target: T1, Eukaryotic translation initiation factor 4E (Homo sapiens, UniProt P06730); assay: Binding affinity to N-terminal 10His-tagged m7GDP-bound recombinant human eIF4E expressed in Escherichia coli BL21 (DE3) cells assessed as dissociation constant at 10 to 25 degreeC by surface plasmon resonance analysis relative to control
Procedure, shortened: (§2)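 Peptides injected at 50 μL/min, 10 concentrations (188 nM to 4.0 μM) in duplicate, random order. Chip stripped with EDTA and reloaded between cycles.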

[10] = target: T1, Eukaryotic translation initiation factor 4E
[11] = target: T1, Eukaryotic translation initiation factor 4E; assay: Binding affinity to N-terminal 10His-tagged m7GDP-bound recombinant human eIF4E expressed in Escherichia coli BL21 (DE3) cells assessed as dissociation constant at 25 degreeC in presence 225 to 1000 mM of NaCl by surface plasmon resonance analysis
[12] = target: T1, Eukaryotic translation initiation factor 4E; assay: Binding affinity to N-terminal 10His-tagged m7GDP-bound recombinant human eIF4E expressed in Escherichia coli BL21 (DE3) cells assessed as binding constant at 25 degreeC in presence of 1000 mM of NaCl by surface plasmon resonance analysis; procedure, shortened: as §2
[13] = target: T1, Eukaryotic translation initiation factor 4E; assay: Binding affinity to N-terminal 10His-tagged m7GDP-bound recombinant human eIF4E expressed in Escherichia coli BL21 (DE3) cells assessed as association rate constant at 25 degreeC by surface plasmon resonance analysis
[14] = target: T1, Eukaryotic translation initiation factor 4E; assay: Binding affinity to N-terminal 10His-tagged m7GDP-bound recombinant human eIF4E expressed in Escherichia coli BL21 (DE3) cells assessed as association constant at 12.5 to 200 nM at 10 to 25 degreeC by surface plasmon resonance analysis
[15] = target: T1, Eukaryotic translation initiation factor 4E; assay: Binding affinity to N-terminal 10His-tagged m7GDP-bound recombinant human eIF4E expressed in Escherichia coli BL21 (DE3) cells assessed as binding constant at 10 to 25 degreeC by surface plasmon resonance analysis
[16] = target: T1, Eukaryotic translation initiation factor 4E; assay: Binding affinity to N-terminal 10His-tagged m7GDP-bound recombinant human eIF4E expressed in Escherichia coli BL21 (DE3) cells assessed as dissociation rate constant at 25 degreeC by surface plasmon resonance analysis
[17] = target: T1, Eukaryotic translation initiation factor 4E; assay: Binding affinity to N-terminal 10His-tagged m7GDP-bound recombinant human eIF4E expressed in Escherichia coli BL21 (DE3) cells assessed as binding constant at 25 degreeC by surface plasmon resonance analysis
Procedure, shortened: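 m7GDP-bound His10-eIF4E captured to ~600 RU on a Ni-activated HisCap chip. EDTA regeneration between cycles. Kd from global 1:1 fit; triplicate experiments.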

Chain of Eukaryotic translation initiation factor 4E/Eukaryotic translation initiation factor 4E-binding protein 1 (P06730 whole entry): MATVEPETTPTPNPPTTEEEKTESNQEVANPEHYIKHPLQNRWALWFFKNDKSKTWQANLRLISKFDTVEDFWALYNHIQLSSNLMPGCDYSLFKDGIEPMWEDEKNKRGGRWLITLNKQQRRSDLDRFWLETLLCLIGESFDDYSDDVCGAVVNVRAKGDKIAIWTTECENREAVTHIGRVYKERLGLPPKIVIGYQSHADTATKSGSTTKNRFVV
Chain of Eukaryotic translation initiation factor 4E/Eukaryotic translation initiation factor 4E-binding protein 1 (Q13541 whole entry, further chain): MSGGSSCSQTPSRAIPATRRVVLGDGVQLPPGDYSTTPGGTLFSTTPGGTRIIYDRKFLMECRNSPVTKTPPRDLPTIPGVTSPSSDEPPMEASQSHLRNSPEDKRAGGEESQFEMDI
T1 sequence (P06730 whole entry): as the sequence (P06730 whole entry) above
Chain of Eukaryotic translation initiation factor 4E/Eukaryotic translation initiation factor 4E-binding protein 1 (Homo sapiens) (P06730 2-217 limits assumed): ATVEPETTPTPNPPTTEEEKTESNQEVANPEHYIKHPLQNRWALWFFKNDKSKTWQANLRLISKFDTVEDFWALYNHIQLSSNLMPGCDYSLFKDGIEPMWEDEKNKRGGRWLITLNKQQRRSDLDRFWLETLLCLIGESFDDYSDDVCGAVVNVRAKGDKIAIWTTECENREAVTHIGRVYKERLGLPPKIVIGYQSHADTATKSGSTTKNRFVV
Chain of Eukaryotic translation initiation factor 4E/Eukaryotic translation initiation factor 4E-binding protein 1 (Homo sapiens) (Q13541 2-118 partner limits assumed): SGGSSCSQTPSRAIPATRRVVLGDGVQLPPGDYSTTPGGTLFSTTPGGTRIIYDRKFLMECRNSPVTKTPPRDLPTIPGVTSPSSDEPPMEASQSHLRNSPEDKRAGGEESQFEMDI

Work on `CC(=O)N[C@@H](CCCCN)C(=O)N[C@@H](CCCCN)C(=O)N[C@@H](CCCNC(=N)N)C(=O)N[C@@H](Cc1ccc(O)cc1)C(=O)N[C@@H](CC(=O)O)C(=O)N[C@@H](CCCNC(=N)N)C(=O)N[C@@H](CCC(=O)O)C(=O)N[C@@H](Cc1ccccc1)C(=O)N[C@@H](CC(C)C)C(=O)N[C@@H](CC(C)C)C(=O)NCC(=O)N[C@@H](Cc1ccccc1)C(=O)N[C@@H](CCC(N)=O)C(=O)N[C@@H](Cc1ccccc1)C(N)=O` yielded an IC50 [1] of 137 to 195 nM.

For `CC(=O)N[C@@H](CCCCN)C(=O)N[C@@H](CCCCN)C(=O)N[C@@H](CCCNC(=N)N)C(=O)N[C@@H](Cc1ccc(O)cc1)C(=O)N[C@@H](CO)C(=O)N[C@@H](CCCNC(=N)N)C(=O)N[C@@]1(C)CCC/C=C\CCC[C@@](C)(C(=O)N[C@@H](CC(C)C)C(N)=O)NC(=O)[C@H](CC(C)C)NC(=O)[C@H](CC(C)C)NC(=O)[C@H](CCC(N)=O)NC1=O`, the IC50 [1] was 16.6 to 31 nM, the inhibition [2] was “Dose-dependent effect” and the Activity (MDA-MB-231 [3]) was “Active”. For the same molecule, the Activity (MDA-MB-231 [4]) was “Non-Toxic”, the Activity (MDA-MB-231 [5]) was “Non-Toxic” and the Activity (MDA-MB-231 [6]) was “Non-Toxic”. For the same molecule, the Activity (MDA-MB-231 [7]) was “Non-Toxic” and the inhibition [8] was “Dose-dependent effect”.

`CC(=O)N[C@@H](CCCCN)C(=O)N[C@@H](CCCCN)C(=O)N[C@@H](CCCNC(=N)N)C(=O)N[C@@H](Cc1ccc(O)cc1)C(=O)N[C@@H](CC(=O)O)C(=O)N[C@@H](CCCNC(=N)N)C(=O)N[C@@]1(C)CCC/C=C\CCC[C@@](C)(C(=O)N[C@@H](Cc2ccccc2)C(=O)N[C@@H](CCC(N)=O)C(=O)N[C@@H](Cc2ccccc2)C(N)=O)NC(=O)[C@H](CC(C)C)NC(=O)[C@H](CC(C)C)NC(=O)[C@H](Cc2ccccc2)NC1=O` (Ac-KKRYDR[S5]FLL[S5]FQF-NH2; staple (Z) 7-11) gave an IC50 [1] of 4500 to 7300 nM.

For `CC[C@H](C)[C@H](NC(=O)[C@H](CCCNC(=N)N)NC(=O)[C@@H](NC(=O)CNC(C)=O)[C@@H](C)O)C(=O)N[C@H](C(=O)N[C@@H](Cc1ccc(O)cc1)C(=O)N[C@@H](CC(=O)O)C(=O)N[C@@H](CCCNC(=N)N)C(=O)N[C@@]1(C)CCC/C=C\CCC[C@@](C)(C(=O)N[C@@H](CS)C(=O)N[C@@H](CCCNC(=N)N)C(=O)N[C@@H](CC(N)=O)C(N)=O)NC(=O)[C@H](C)NC(=O)[C@H](C)NC(=O)[C@H](Cc2ccccc2)NC1=O)[C@@H](C)CC`, the Activity (MDA-MB-231 [3]) was “inactive”.

`CC[C@H](C)[C@H](NC(=O)[C@@H](NC(=O)[C@@H](N)CCCNC(=N)N)[C@@H](C)CC)C(=O)N[C@@H](Cc1ccc(O)cc1)C(=O)N[C@@H](CC(=O)O)C(=O)N[C@@H](CCCNC(=N)N)C(=O)N[C@@H](CCCCN)C(=O)N[C@@H](Cc1ccccc1)C(=O)N[C@@H](CC(C)C)C(=O)N[C@@H](CCSC)C(=O)N[C@@H](CCC(=O)O)C(=O)N[C@@H](CS)C(=O)N[C@@H](CCCNC(=N)N)C(=O)N[C@@H](CC(N)=O)C(N)=O` was tested, and the fold change (FC) [9] was 3.9 to 5.5, the Ka [10] was “inactive” and the Kd [11] was “Not Active”. The K [12] was “Active”.

In the case of `CC[C@H](C)[C@H](NC(=O)[C@H](CCCNC(=N)N)NC(=O)[C@@H](NC(=O)CNC(C)=O)[C@@H](C)O)C(=O)N[C@H](C(=O)N[C@@H](Cc1ccc(O)cc1)C(=O)N[C@@H](CC(=O)O)C(=O)N[C@@H](CCCNC(=N)N)C(=O)N[C@@]1(C)CCC/C=C\CCC[C@@](C)(C(=O)N[C@@H](CS)C(=O)N[C@@H](CCCNC(=N)N)C(=O)N[C@@H](CC(N)=O)C(N)=O)NC(=O)[C@H](CCSC)NC(=O)[C@H](CC(C)C)NC(=O)[C@H](Cc2ccccc2)NC1=O)[C@@H](C)CC`, the IC50 [1] is reported as 3.1 to 6.7 nM, the Activity (MDA-MB-231 [3]) is reported as “Active” and the Activity (MDA-MB-231 [4]) is reported as “Non-Toxic”. The Activity (MDA-MB-231 [5]) was “Non-Toxic” and the Activity (MDA-MB-231 [7]) was “Non-Toxic”.

Molecule H-KKRYDRKFLMECRN-NH2 has a fold change (FC) [9] of 3.9 to 5.5 and a kon [13] of 2 ×10⁶ /M/s.

In the case of Ac-KKRYSREQLLGL-NH2, the IC50 [1] is reported as 384 to 633 nM, the fold change (FC) [9] is reported as 3.9 to 5.5 and the kon [13] is reported as 2 ×10⁶ /M/s. For the same molecule, the Ka [14] was “inactive”, the K [15] was “Active” and the koff [16] was 123 ×10⁻³ /s. For the same molecule, the K [17] was 62 nM and the K [12] was 14 to 62 nM.
